Shown are actives, neighbours in structure and some others; about 2% of the full set was active somewhere.
PAD4 FP inh = human PAD4 inhibitors, primary screen, biochemical, fluorescence polarization, 1536-well format. Protein-arginine deiminase type-4 (Homo sapiens), Q9UM07. recombinant PAD4, RCA probe fluorescence polarization. inhibition, % at 6.36 µM. 330,000 tested, 0.41% active. AID 485272, 2010;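 active = percent inhibition above a cutoff equal to the mean of all tested compounds plus 3 SD, cut at about 15% in these data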;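 also: 0% = PAD4 with RCA probe and DMSO and 100% = probe without PAD4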
Apaf-1 inh = inhibitors of human Apaf-1 apoptosome, primary screen, biochemical, DEVD-Rh110 fluorescence, uHTS; Apoptotic protease-activating factor 1 (Homo sapiens), O14727; reconstituted apoptosome caspase-3 activity; inhibition, % at 20 µM; 330,000 tested, 0.71% active; AID 489030, 2010; active = inhibition of at least 40% at 20 µM;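 also: plate controls were DMSO wells for no effect and DEVD-CHO caspase inhibitor wells for full effect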
Target sequence (O14727 whole entry, looked up): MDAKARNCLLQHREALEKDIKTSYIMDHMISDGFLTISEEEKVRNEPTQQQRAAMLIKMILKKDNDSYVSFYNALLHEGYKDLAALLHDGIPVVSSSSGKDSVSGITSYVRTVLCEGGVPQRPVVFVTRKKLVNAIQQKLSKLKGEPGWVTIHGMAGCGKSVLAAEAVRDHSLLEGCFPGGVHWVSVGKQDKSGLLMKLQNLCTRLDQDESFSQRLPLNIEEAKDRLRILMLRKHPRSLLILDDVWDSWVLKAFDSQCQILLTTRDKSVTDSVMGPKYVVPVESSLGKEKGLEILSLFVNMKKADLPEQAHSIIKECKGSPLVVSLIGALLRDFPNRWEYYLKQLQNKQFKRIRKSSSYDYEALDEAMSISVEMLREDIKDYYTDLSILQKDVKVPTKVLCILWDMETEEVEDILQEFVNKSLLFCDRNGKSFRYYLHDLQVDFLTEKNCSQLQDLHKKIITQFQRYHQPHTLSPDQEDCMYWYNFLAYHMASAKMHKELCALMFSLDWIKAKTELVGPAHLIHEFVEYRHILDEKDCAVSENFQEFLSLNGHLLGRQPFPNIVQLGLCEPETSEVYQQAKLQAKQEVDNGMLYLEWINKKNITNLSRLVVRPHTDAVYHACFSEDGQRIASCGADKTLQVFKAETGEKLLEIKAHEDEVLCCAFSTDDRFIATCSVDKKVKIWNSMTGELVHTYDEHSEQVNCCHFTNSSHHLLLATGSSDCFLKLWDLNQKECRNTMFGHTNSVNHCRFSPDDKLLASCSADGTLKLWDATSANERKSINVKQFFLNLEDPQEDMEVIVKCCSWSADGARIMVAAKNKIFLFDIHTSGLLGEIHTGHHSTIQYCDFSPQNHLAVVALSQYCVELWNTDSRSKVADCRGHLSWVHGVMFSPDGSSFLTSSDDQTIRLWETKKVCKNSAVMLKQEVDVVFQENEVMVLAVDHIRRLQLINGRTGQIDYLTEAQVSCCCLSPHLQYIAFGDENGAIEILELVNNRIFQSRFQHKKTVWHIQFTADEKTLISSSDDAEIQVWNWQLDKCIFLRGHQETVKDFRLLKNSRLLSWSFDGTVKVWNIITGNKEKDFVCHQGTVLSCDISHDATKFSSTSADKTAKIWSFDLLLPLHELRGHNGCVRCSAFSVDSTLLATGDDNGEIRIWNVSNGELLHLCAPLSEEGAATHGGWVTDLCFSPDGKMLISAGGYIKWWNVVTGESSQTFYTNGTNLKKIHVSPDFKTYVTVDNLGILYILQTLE
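Material: reconstituted apoptosome with Apaf-1, cytochrome c, caspase-9, procaspase-3, dATP. Technique: Rh110 fluorescence intensity. Buffer or medium: pH 7.5 Hepes buffer with CHAPS, BSA, DTT. Times: 30 min plus 50 min, RT.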
Fh CTSL1 inh = Fasciola hepatica cathepsin L1 inhibitors, primary screen, counter-screen for PFM18AAP inhibitor project, biochemical, QFRET, fluorogenic peptide substrate; recombinant F. hepatica cathepsin L1, Z-Leu-Arg-MCA fluorescence; inhibition, % at 5.96 µM; 300,000 tested, 0.49% active; AID 1906, 2009;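 active = inhibition above the mean of all tested compounds plus 3 SD, set per screening campaign, cut at about 17% in these data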;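 also: 0% = plate median of test compound wells and 100% = 1 µM Z-Phe-Ala-diazomethylketone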
UCH37 DUB inh = inhibitors of human UCH37 deubiquitinase, primary screen, biochemical, Ub-AMC cleavage, fluorescence; Ubiquitin carboxyl-terminal hydrolase isozyme L5 (Homo sapiens), Q9Y5K5; purified proteasome/UCH37; inhibition, % (test concentration not listed); 330,000 tested, 0.33% active; AID 588478, 2011;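 active = mean inhibition over replicate wells above about 20%, limit read from the data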;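 also: 0% = compound-free wells with enzyme and 100% = wells lacking proteasome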
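Material: human UCH37 enzyme supplied as purified proteasome complex / Amount: 0.15 nM proteasome as dispensed / Buffer or medium: pH 7.4 Tris-HCl (50 mM) with ovalbumin, ATP-MgCl2, DTT / Times: preincubation 30 min, reaction 25 min, room temperature / Technique: AMC fluorescence from Ub-AMC cleavage, excitation 355 nm, emission 460 nm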
GSTO1 inh = inhibitors of recombinant GSTO1, primary screen, counter-screen for RBBP9 inhibitor project, biochemical, fluorescence polarization | AID 1974, 2009 | inhibition, % at 5.96 µM | activity-based probe fluorescence polarization | 300,000 tested, 1.1% active | Glutathione S-transferase omega-1 (Homo sapiens), P78417;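 active = inhibition above the campaign mean inhibition plus 3 SD, cut at about 35% in these data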;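 also: 0% = GSTO1-1 with DMSO and 100% = wells lacking GSTO1-1 enzyme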
PP5 primary = PP5 phosphatase inhibitors, primary screen, biochemical, fluorescence; purified PP5c, OMFP substrate fluorescence; inhibition, % at 6.7 µM; 320,000 tested, 0.18% active;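 active = inhibition above the campaign's mean inhibition across all tested compounds plus 3 SD, cut at about 9.5% in these data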;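 also: 0% = DMSO only and 100% = 100 µM cantharidin control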
UCH37 confirm = retest of human UCH37 deubiquitinase inhibitors, confirmation, biochemical, Ub-AMC cleavage rate, fluorescence; shares compounds with UCH37 DUB inh; Proteasome-bound UCH37; inhibition, % at 20 µM; 480 tested, 27% active; AID 624100, 2012;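 active = average inhibition over replicates above about 50%, so the earlier screening hit is confirmed, limit read from the data; inactive = the rest, counted as false positives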;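 also: based on cleavage rate fitted by regression over a 30 min kinetic read; 0% = proteasome plus Ub-AMC and 100% = Ub-AMC without proteasome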
Numbers without * were called inactive; x = no result given.

SMILES | PAD4 FP inh | Apaf-1 inh | Fh CTSL1 inh | UCH37 DUB inh | GSTO1 inh | PP5 primary | UCH37 confirm
Cc1cc(C(=O)C[N+]2(C)CCOCC2)c(C)n1-c1ccc(Br)cc1 | -1.9 | 4.6 | 5.2 | 44.7* | 7.5 | 2.0 | -0.6
N#CC(=NNc1ccc([N+](=O)[O-])cc1)C(N)=S | x | x | x | 29.0* | x | x | 18.9
CCCN1C=CC(=CC=C(C#N)C#N)C=C1 | -5.5 | 2.8 | 6.9 | 38.2* | 3.4 | -0.1 | 25.6
Cc1ccccc1OCC(=O)NN=Cc1c(C)nn(-c2ccccc2)c1Cl | x | x | x | 4.8 | x | x | x
Cn1cc(C=NNC(=O)c2cc3cc(Br)ccc3o2)c2ccccc21 | x | x | x | -43.3 | x | x | x
Cc1ccc(O)c(CO)n1 | 0.1 | 0.5 | -2.5 | -10.7 | -0.3 | -0.1 | x
OCCOCCn1c(C(CO)Nc2nc(-c3cccc(Br)c3)cs2)nc2ccccc21 (configuration not stated) | -5.2 | 14.7 | 0.0 | 0.8 | 11.1 | 5.8 | x
COc1ccc(C=NNC(=S)Nc2ccccc2)cc1 | x | x | x | 5.0 | x | x | x
Cc1ccc(SC(c2ccccc2)C(Cn2cncn2)C(=O)c2ccccc2)cc1 (configuration not stated) | -0.8 | 7.5 | -2.4 | 42.3* | -1.2 | 2.2 | 20.1
Cc1cccc(OCC(=O)Nc2ccc(NC(=O)c3ccccc3)cc2)c1 | 0.1 | -6.5 | -1.0 | -1.3 | 3.0 | 1.1 | x
CCCN(CCC)c1nc(N(CCC)CCC)[nH]c(=O)n1 | -1.8 | 6.0 | 0.7 | 4.9 | -4.6 | 0.9 | x
O=C1C=C(c2ccc(Oc3ccccc3)cc2)C[C@@H](c2ccc(F)cc2)C1 | 0.1 | 5.5 | x | 2.7 | x | 2.3 | x
COC/C=C/C1=CC2=CC(=O)C(C)(OC(=O)c3cnc4ccccc4n3)C(=O)C2=CN1C1CC1 (configuration not stated) | 9.0 | 33.2 | -8.2 | 47.3* | 29.4 | -3.6 | 23.8
CC1=NN(C(=O)CSCc2ccccc2)C(O)(c2ccccc2)C1 (configuration not stated) | -0.2 | -3.3 | -6.7 | 31.8* | 6.8 | 0.1 | 16.0
NS(=O)(=O)c1ccc(Nc2ccc([N+](=O)[O-])c3nonc23)cc1 | -3.5 | 11.7 | 7.0 | 26.1* | 36.7* | 2.9 | 5.3
O=C1C=C(O)CC(c2ccc(Cl)c(Cl)c2)C1 (configuration not stated) | 0.7 | -4.4 | -2.7 | 0.9 | 19.7 | -0.6 | x
O=C1CSC(=NN=Cc2ccccc2)N1Cc1ccco1 | x | x | x | 5.7 | x | x | x
Cc1[nH][nH]c(=O)c1C(c1c(C)[nH][nH]c1=O)c1cn(C)c2ccccc12 | x | x | x | 89.6* | x | x | 56.7*
CCC(C=NNC(=O)C(=O)NN=CC(CC)CC)CC | x | x | x | 5.6 | x | x | x
NS(=O)(=O)c1ccc(N=Nc2ccc(=O)[nH]c2O)cc1 | -10.1 | x | 10.3 | 31.9* | 6.5 | -2.7 | 14.6
O=C1C=C(N(CCO)Cc2ccccc2)c2ccccc2C1=O | x | x | x | 91.6* | x | x | 111.4*
CC(C)c1ccc(C(CC(=O)O)N2Cc3ccccc3C2=O)cc1 (configuration not stated) | 1.3 | -0.1 | -8.3 | 61.6* | -5.3 | 2.8 | 80.5*
CN(C[C@H](c1ccccc1)N(C[C@H](Cc1ccccc1)N(CCc1ccccc1)N=O)N=O)N=O | 3.4 | 8.0 | 3.6 | 37.2* | 0.9 | -0.1 | 9.4
C[N+]1(C)CCC(=C2c3ccccc3CC(=O)c3sccc32)CC1 | -7.2 | 57.3* | -3.4 | 75.4* | 31.8 | 2.0 | 18.6
CC(=NNC(=O)c1ccncc1)C1=C(O)CC(C)(C)CC1=O | x | x | x | 3.4 | x | x | x
Cc1sc2ncnc(N3CCC(C(=O)N(C)CC(=O)Nc4ccccc4Br)CC3)c2c1C | 3.2 | 26.3 | -1.7 | 4.2 | -3.2 | 1.6 | x
C=CCN1C=CC(=CC=C(C#N)C#N)C=C1 | -7.1 | -8.1 | 6.5 | 28.8* | -7.6 | 0.9 | 20.0

Screening data deposited in PubChem by several laboratories.
